KCC2 mod = KCC2 (human) Cl- transport modulation; Q9H2X9; KCC2 cells, thallium flux FluoZin-2 fluorescence; B-score of Tl+ flux slope (higher = more flux/activation; lower = inhibition) at 10 µM; actives 2.2% (n = 190,000);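 active = thallium flux slope and its plate-corrected score both differing from the plate sample mean at a set confidence after two filtering rounds, in either direction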;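 also: slope of fluorescence scaled to starting intensity during 10 to 20 s after thallium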
14-3-3 Bad inh = disrupts binding of bovine 14-3-3 zeta to phospho-Bad peptide. inhibition, % at 21.7 µM. TR-FRET 14-3-3zeta/Dy647-pBad peptide displacement, 1 h. AID 781. P63103. actives 0.71% (n = 220,000);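 active = inhibition above about 70%, limit read from the data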;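 also: 0% = full 14-3-3 plus peptide FRET controls and 100% = background without 14-3-3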
Target sequence (P63103 whole entry, looked up): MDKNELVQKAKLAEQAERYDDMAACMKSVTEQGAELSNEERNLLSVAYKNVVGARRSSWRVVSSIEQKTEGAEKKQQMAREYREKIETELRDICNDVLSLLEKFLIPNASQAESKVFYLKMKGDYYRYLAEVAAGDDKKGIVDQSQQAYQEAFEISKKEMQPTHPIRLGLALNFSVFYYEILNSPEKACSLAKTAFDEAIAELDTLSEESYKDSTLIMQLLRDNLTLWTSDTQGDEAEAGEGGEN
ROMK mod = modulates human ROMK potassium channel activity; P48048; actives 2% (n = 130,000); B-score at 10 µM; Tet-inducible ROMK, thallium flux fluorescence; actives lie on both sides;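 active = signal ratio slope over the read window, or its plate-corrected B-score, at least 3 SD from the plate mean, either direction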;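 also: B-score of the F/F0 ratio slope over 7 to 12 s after thallium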
Target sequence (P48048 whole entry, looked up): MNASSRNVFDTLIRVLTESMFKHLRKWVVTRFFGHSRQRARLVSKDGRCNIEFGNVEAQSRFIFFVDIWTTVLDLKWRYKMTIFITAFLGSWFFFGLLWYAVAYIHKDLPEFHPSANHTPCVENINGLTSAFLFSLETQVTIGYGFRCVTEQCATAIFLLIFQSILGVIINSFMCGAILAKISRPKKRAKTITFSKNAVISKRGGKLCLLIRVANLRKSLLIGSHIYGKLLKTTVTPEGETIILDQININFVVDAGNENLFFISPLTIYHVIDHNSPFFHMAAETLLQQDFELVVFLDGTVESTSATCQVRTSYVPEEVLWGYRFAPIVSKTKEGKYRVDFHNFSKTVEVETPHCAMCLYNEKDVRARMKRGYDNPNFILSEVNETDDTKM
WT yeast gro inh = growth inhibition of WT yeast, mitochondrial fusion screen; actives 2.1% (n = 190,000); mitochondrial fusion phenotypic screen, WT strain; inhibition, % at 10 µM; AID 1362; in the data active = inhibition above about 58%; tested in S. cerevisiae
RBBP9 inh = blocks human serine hydrolase RBBP9 | inhibition, % at 7.94 µM | actives 0.2% (n = 220,000) | O75884 | recombinant RBBP9, FP-Rh probe fluorescence polarization | AID 1515;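 active = inhibition above the campaign mean of all tested compounds plus 3 SD, cut at about 14% in these data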;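 also: plate controls were DMSO wells with RBBP9 for no effect and wells lacking RBBP9 protein for full effect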
Target sequence (O75884 whole entry, looked up): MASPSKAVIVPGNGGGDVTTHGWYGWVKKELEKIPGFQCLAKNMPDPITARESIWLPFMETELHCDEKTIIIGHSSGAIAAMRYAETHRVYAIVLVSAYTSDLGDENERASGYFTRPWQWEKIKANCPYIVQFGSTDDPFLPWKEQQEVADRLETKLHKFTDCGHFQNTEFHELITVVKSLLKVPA
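Assay system: recombinant human RBBP9; Reagent: Serine-hydrolase probe FP-Rh, 375 nM pre-mixing; Doses: 7.94 µM single dose, 0.794% DMSO; Incubation: 30 min then 45 min, 25 °C; Detection: fluorescence polarization (mP), excitation 525 nm, emission 598 nm; Evaluation: percent inhibition from mP, scaled between DMSO and no-protein wells.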
NCF1 inh = p47phox (human) inhibition. actives 0.53% (n = 220,000). P14598. inhibition, % at 24.7 µM. AID 1274. p47phox/p22phox peptide binding, fluorescence polarization, 2 h;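 active = inhibition above about 30%, limit read from the data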;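 also: 0% = p47phox with labelled peptide and 100% = labelled peptide alone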
KCC2 secondary = KCC2 (human) modulation, secondary assay; shares compounds with KCC2 mod; AID 1713; normalised thallium flux (F/F0 slope) at 10 µM; HEK293-KCC2, thallium flux, FluoZin2 fluorescence; active compounds read high; actives 15% (n = 3,700);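 active = thallium flux slope above the same plate's solvent-only control mean plus 3 SD; inconclusive = the two replicate wells disagree; inactive = no significant difference from solvent-only control wells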
KCC2 bumet counter = bumetanide-insensitive thallium flux in KCC2 cells with ouabain, counter-screen; shares compounds with KCC2 mod; HEK293-KCC2 + bumetanide/ouabain, thallium flux FluoZin2; active compounds read high; normalized thallium flux at 10 µM; actives 49% (n = 3,700); AID 1714;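 active = thallium entry rate above the same plate's blocked-transporter control wells by more than 3 SD; inconclusive = the two repeat wells disagree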;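 also: raw slope of fluorescence over initial fluorescence between 10 and 20 s after thallium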
KCC2 secondary2 = KCC2 (human) modulation, second secondary assay. shares compounds with KCC2 mod. HEK293-KCC2, thallium flux FluoZin2 fluorescence; actives lie on both sides; F/F0 rise rate, 10–20 s post-thallium. normalized thallium flux at 10 µM. actives 23% (n = 3,700). AID 1715;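 active = thallium flux slope more than 3 SD above or below the plate's solvent-only control mean, mostly below; inconclusive = the two repeat wells disagreed; inactive = no significant shift from solvent-only controls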;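 also: raw slope with 0.1% DMSO as baseline and bumetanide as block control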
HEK293 Tl flux = acts in parental HEK cells, KCC2 counter-screen. HEK293 parental cells, thallium flux FluoZin2, ouabain; baseline-ratio fluorescence slope, 10–20 s after thallium. actives 46% (n = 3,700). thallium flux rate (normalised fluorescence) at 10 µM. shares compounds with KCC2 mod. AID 1716;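 active = thallium flux rate significantly above the same plate's solvent-only control wells, beyond their mean plus 3 SD; inconclusive = the two replicate wells gave conflicting results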
KCC2 retest ouab = modulates human KCC2 on retest with ouabain. actives 48% (n = 3,700). shares compounds with KCC2 mod. HEK293-KCC2, thallium flux FluoZin2 fluorescence; bidirectional: low = inhibitor, high = activator. raw Tl+ flux slope (below DMSO = inhibition, above = activation) at 10 µM. AID 1717;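 active = thallium flux slope beyond 3 SD from same-plate DMSO control mean in most replicates, usually higher, sometimes lower; inconclusive = repeat tests gave conflicting results; inactive = no significant difference from controls in most replicates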;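 also: slope of initial-normalized fluorescence between seconds 10 and 20 after thallium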
HEK293 Tl flux2 = parental HEK flux effect, counter-screen 2; shares compounds with KCC2 mod; HEK293 parental, thallium flux FluoZin-2 fluorescence slope; thallium flux slope at 10 µM; actives 33% (n = 3,700);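 active = thallium flux slope above the same plate's solvent-control mean plus 3 SD in both duplicate wells; inconclusive = duplicate wells that disagreed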;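 also: run without ouabain in cells lacking the KCC2 cotransporter; slope of fluorescence scaled to its starting value between 10 and 20 s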
An asterisk follows results filed as active; ? = inconclusive; · = no result shown. A selection: hits, their analogues and other compounds. The true share with any hit is near 5.8%.

SMILES | KCC2 mod | 14-3-3 Bad inh | ROMK mod | WT yeast gro inh | RBBP9 inh | NCF1 inh | KCC2 secondary | KCC2 bumet counter | KCC2 secondary2 | HEK293 Tl flux | KCC2 retest ouab | HEK293 Tl flux2
CCOc1ccc(NC(=S)Nc2ccc(OC)cc2)cc1 | 0.089 | -3 | 0.4 | -2 | 1 | 4 | · | · | · | · | · | ·
O=C(C1CCCN(S(=O)(=O)c2cccs2)C1)N1CCc2ccccc2C1 (stereo unspecified) | -3* | -6 | · | 3 | 3 | -5 | 0.0079 | 0.0061 | 0.033 | 0.0042 | 0.016* | 0.011
CCN(CC)C1=C(Cl)C(=O)C(Cl)C12OCCO2 (stereo unspecified) | 0.34 | 6 | · | · | 1 | 8 | · | · | · | · | · | ·
O=c1c2cc3c(=O)n(-c4ccccc4O)c(=O)c3cc2c(=O)n1-c1ccccc1O | -0.14 | -10 | 0.79 | 5 | -1 | -10 | · | · | · | · | · | ·
CCOC(=O)c1ccc(CNC(=O)CCC(=O)O)cc1 | · | 9 | -0.24 | · | -14 | -5 | 0.01 | 0.0051 | 0.034 | 0.007 | 0.022 | 0.01
CCCCc1c(C)nc2ccccc2c1SCCC(=O)O | -2.1 | -11 | 0.17 | -14 | -6 | -4 | · | · | · | · | · | ·
O=C(Cc1csc(Nc2nc(=S)[nH]c3ccccc23)n1)N1CCN(c2cccc(Cl)c2)CC1 | 25* | 4 | -0.75 | 10 | -8 | -17 | ? | 0.075* | 0.036 | 0.03* | 0.053* | 0.014*
CCCCNC(=S)Nc1cccc2cnccc12 | -0.48 | 1 | · | -9 | -3 | -6 | · | · | · | · | · | ·
CCOC(=O)N1CCN(C(=O)CCCn2c(=S)[nH]c3ccccc3c2=O)CC1 | -0.74 | -6 | -0.024 | -4 | -2 | 3 | · | · | · | · | · | ·
CC1c2ccsc2CCN1S(=O)(=O)c1cccs1 (stereo unspecified) | -1.6 | 4 | 0.17 | · | -13 | -18 | · | · | · | · | · | ·
Cc1ccc(S(=O)(=O)NC(C)(C)CN2CCC(Cc3ccccc3)CC2)cc1 | -2.9 | 30 | · | · | -11 | -13 | · | · | · | · | · | ·
Cc1ccc(/C=N/n2c(-c3ccco3)n[nH]c2=S)cc1 | 15* | -1 | · | · | 3 | 5 | 0.007 | 0.028* | 0.033 | 0.019* | 0.031* | 0.017*
CCOC(=O)C1CCCN(C(=S)Nc2ccc(OC)cc2)C1 (stereo unspecified) | 1.2 | -6 | 0.3 | -4 | -8 | -5 | · | · | · | · | · | ·
Cc1cc(C=O)c(C)n1-c1ccc(N2CCOCC2)c([N+](=O)[O-])c1 | 0.077 | -10 | -0.54 | -11 | -5 | -11 | · | · | · | · | · | ·
O=C(COc1ccccc1)NNC(=S)NC(=O)c1ccccc1 | 18* | -12 | 2.2 | 32 | -11 | -7 | 0.007 | 0.045* | 0.05* | 0.039* | 0.043* | 0.041*
CCCc1nc2ccccc2c(=O)n1N | 12* | 3 | 0.14 | -5 | 6 | 3 | 0.011 | 0.007 | 0.033 | 0.0084 | 0.019 | 0.012
COc1ccc(NS(=O)(=O)c2ccc(N3CCCC3)c(NC(=S)Nc3cccc(S(=O)(=O)N(C)C)c3)c2)cc1 | 0.26 | 5 | -1.1 | 32 | -13 | -45 | · | · | · | · | · | ·
C=C(C)COc1ccc(-c2n[nH]c(C)c2-c2ccc(OC)c(OC)c2)c(O)c1 | -0.45 | 5 | · | · | 0 | -1 | · | · | · | · | · | ·
Cc1ccc(NC(=O)c2cc(C(=O)c3cc(Cl)ccc3O)cn(-c3ccc(C)cc3)c2=O)cc1 | -0.13 | -11 | · | 31 | -16 | -68 | · | · | · | · | · | ·
CCCC(=O)NC(c1ccc2c(c1)OCO2)c1cc(Cl)c2cccnc2c1O (stereo unspecified) | 4.1* | -2 | 0.76 | -26 | -5 | -1 | 0.0076 | 0.0057 | 0.03 | 0.0067 | 0.02 | 0.0086
CS(=O)(=O)N(CCc1ccccc1)CC(=O)N1CCN(Cc2ccccc2)CC1 | -3.2* | 1 | -0.72 | 11 | 1 | -6 | 0.0063 | 0.0053 | 0.033 | 0.0038 | ? | 0.011
O=C(NC(=S)Nc1ccc(CN2CCCCC2)cc1)c1cc2ccccc2o1 | 13* | 5 | -0.0042 | · | -8 | -20 | 0.0067 | 0.017* | 0.05* | 0.031* | 0.033* | 0.032*
C/C(=N\NC(=S)Nc1cccc(C)c1)c1ccco1 | 78* | -18 | · | 59 | -7 | -7 | 0.028* | 0.085* | ? | 0.063* | 0.058* | 0.062*
O=C(NC(=S)Nc1ccc(CN2CCCCC2)cc1)c1ccco1 | 4* | -9 | -0.35 | -12 | -3 | -4 | 0.0094 | 0.035* | 0.034 | 0.015* | 0.042* | ?
CN(C(=S)NC(=O)c1ccc(Br)o1)c1ccccc1 | 7.7* | -6 | 1 | -16 | -3 | 2 | 0.0065 | 0.02* | 0.04* | 0.02* | 0.031* | 0.023*
SMILES | KCC2 mod | 14-3-3 Bad inh | ROMK mod | WT yeast gro inh | RBBP9 inh | NCF1 inh | KCC2 secondary | KCC2 bumet counter | KCC2 secondary2 | HEK293 Tl flux | KCC2 retest ouab | HEK293 Tl flux2
Cc1cc(C(=O)COC(=O)CCc2nc3ccccc3s2)c(C)n1C | -3.2* | -3 | · | -48 | -4 | -2 | 0.0069 | ? | 0.023* | 0.0063 | 0.016* | 0.0088
CCOC(=O)c1[nH]c2ccc(OC)cc2c1NC(=O)NC(C)C | -0.0073 | -5 | · | -2 | -5 | -5 | · | · | · | · | · | ·
c1ccc(-c2cn3nc4c(nc3n2)CCCC4)cc1 | -4.5* | -14 | -2.4 | 8 | -5 | -6 | 0.0076 | 0.005 | 0.026* | ? | 0.016* | 0.0081*
CC1CCCC(NC(=O)COC(=O)[C@@H](NC(=O)c2ccco2)C(C)C)C1C (stereo partly specified) | -0.92 | -5 | -0.29 | -11 | 2 | · | · | · | · | · | · | ·
CSc1nnc2ccc(-c3cccs3)nn12 | 1.1 | -5 | -0.098 | -2 | -12 | 0 | · | · | · | · | · | ·
Fc1ccc(OCc2nc(-c3ccc(Br)o3)no2)c(F)c1 | · | 9 | · | 16 | -4 | -6 | 0.0066 | 0.0057 | 0.027 | 0.0062 | 0.015* | 0.0088
COc1ccc(/C=C/C(=O)NC(=S)N2CCN(c3ccccn3)CC2)cc1 | 5.9* | 3 | · | · | -11 | -7 | 0.0054 | 0.024* | 0.032 | 0.013* | ? | 0.015*

Screens as filed in PubChem BioAssay.
